# According to ChEMBL document CHEMBL1914430, “Synthesis of some new 1,3,5-trisubstituted pyrazolines bearing benzene sulfonamide as anticancer and anti-inflammatory agents” (Bioorg Med Chem Lett, 2011):
# Assays:
# Assay type in all cases: functional
# Rattus norvegicus [1] = experiment: Antiinflammatory activity in Wistar rat assessed as inhibition of carrageenan-induced hind paw edema at 20 mg/kg, po administered 30 mins before carrageenan challenge measured after 3 hrs by plethysmometer
# In short: (§1)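 Wistar rats of either sex, 150–175 g, fasted 16 h, n = 6 per group. Compound given orally at 20 mg/kg as a suspension in 1% CMC in water (10 mL/kg); controls got vehicle only. After 30 min, 0.1 mL of 1% carrageenan in saline was injected subplantar into the left hind paw. Paw volume was measured by plethysmometer at 0, 3 and 5 h. Inhibition = (1 − Vt/Vc) × 100, reported as mean ± SEM.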
# Rattus norvegicus [2] = experiment: Antiinflammatory activity in Wistar rat assessed as inhibition of carrageenan-induced hind paw edema at 20 mg/kg, po administered 30 mins before carrageenan challenge measured after 5 hrs by plethysmometer; in short: as §1
# RPMI-8226 = experiment: Anticancer activity against human RPMI8226 cells assessed as cellular growth at 10 uM
# In short: (§2)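 Primary single-dose screen at 10⁻⁵ M, run under the NCI Drug Evaluation Branch protocol against the full panel of about 60 human tumour lines. The lines come from leukaemia, melanoma, lung, colon, CNS, ovarian, renal, prostate and breast cancers. Read-out is cellular growth.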
# A549 = experiment: Anticancer activity against human A549 cells assessed as cellular growth at 10 uM
# In short: (§3)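 Primary one-dose screen at 10⁻⁵ M, run per the NCI Drug Evaluation Branch protocol on the full panel of about 60 human tumor lines. The panel covers nine cancer types: leukemia, melanoma, lung, colon, CNS, ovarian, renal, prostate and breast.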
# EKVX = experiment: Anticancer activity against human EKVX cells assessed as cellular growth at 10 uM; in short: as §3
# HOP-62 = experiment: Anticancer activity against human HOP62 cells assessed as cellular growth at 10 uM; in short: as §3
# HOP-92 = experiment: Anticancer activity against human HOP92 cells assessed as cellular growth at 10 uM; in short: as §3
# NCI-H226 = experiment: Anticancer activity against human NCI-H226 cells assessed as cellular growth at 10 uM; in short: as §2
# NCI-H23 = experiment: Anticancer activity against human NCI-H23 cells assessed as cellular growth at 10 uM; in short: as §2
# NCI-H322M = experiment: Anticancer activity against human NCI-H322M cells assessed as cellular growth at 10 uM; in short: as §2
# NCI-H460 = experiment: Anticancer activity against human NCI-H460 cells assessed as cellular growth at 10 uM; in short: as §2
# NCI-H522 = experiment: Anticancer activity against human NCI-H522 cells assessed as cellular growth at 10 uM; in short: as §2
# COLO 205 = experiment: Anticancer activity against human COLO205 cells assessed as cellular growth at 10 uM; in short: as §3
# HCC 2998 = experiment: Anticancer activity against human HCC2998 cells assessed as cellular growth at 10 uM; in short: as §3
# HCT-116 = experiment: Anticancer activity against human HCT116 cells assessed as cellular growth at 10 uM; in short: as §3
# HCT-15 = experiment: Anticancer activity against human HCT15 cells assessed as cellular growth at 10 uM; in short: as §3
# HT-29 = experiment: Anticancer activity against human HT-29 cells assessed as cellular growth at 10 uM; in short: as §3
# KM12 = experiment: Anticancer activity against human KM12 cells assessed as cellular growth at 10 uM; in short: as §3
# SW-620 = experiment: Anticancer activity against human SW620 cells assessed as cellular growth at 10 uM
# In short: (§4)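 NCI primary one-dose screen at 10⁻⁵ M against the ~60 human tumour cell line panel (leukemia, melanoma, lung, colon, CNS, ovarian, renal, prostate, breast). Read-out is cellular growth.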
# SF-268 = experiment: Anticancer activity against human SF268 cells assessed as cellular growth at 10 uM; in short: as §2
# SF-295 = experiment: Anticancer activity against human SF295 cells assessed as cellular growth at 10 uM; in short: as §2
# SF-539 = experiment: Anticancer activity against human SF539 cells assessed as cellular growth at 10 uM; in short: as §2
# SNB-19 = experiment: Anticancer activity against human SNB19 cells assessed as cellular growth at 10 uM; in short: as §2
# SNB-75 = experiment: Anticancer activity against human SNB75 cells assessed as cellular growth at 10 uM; in short: as §2
# U-251 = experiment: Anticancer activity against human U251 cells assessed as cellular growth at 10 uM; in short: as §4
# LOX IMVI = experiment: Anticancer activity against human LOXIMVI cells assessed as cellular growth at 10 uM; in short: as §3
# Malme-3M = experiment: Anticancer activity against human MALME-3M cells assessed as cellular growth at 10 uM; in short: as §3
# M14 = experiment: Anticancer activity against human M14 cells assessed as cellular growth at 10 uM; in short: as §3
# MDA-MB-435 = experiment: Anticancer activity against human MDA-MB-435 cells assessed as cellular growth at 10 uM; in short: as §3
# SK-MEL-2 = experiment: Anticancer activity against human SK-MEL-2 cells assessed as cellular growth at 10 uM; in short: as §2
# SK-MEL-28 = experiment: Anticancer activity against human SK-MEL-28 cells assessed as cellular growth at 10 uM; in short: as §2
# SK-MEL-5 = experiment: Anticancer activity against human SK-MEL-5 cells assessed as cellular growth at 10 uM; in short: as §2
# UACC-257 = experiment: Anticancer activity against human UACC257 cells assessed as cellular growth at 10 uM; in short: as §4
# UACC-62 = experiment: Anticancer activity against human UACC62 cells assessed as cellular growth at 10 uM; in short: as §4
# IGROV-1 = experiment: Anticancer activity against human IGROV1 cells assessed as cellular growth at 10 uM; in short: as §3
# OVCAR-3 = experiment: Anticancer activity against human OVCAR3 cells assessed as cellular growth at 10 uM; in short: as §2
# OVCAR-4 = experiment: Anticancer activity against human OVCAR4 cells assessed as cellular growth at 10 uM; in short: as §2
# OVCAR-5 = experiment: Anticancer activity against human OVCAR5 cells assessed as cellular growth at 10 uM; in short: as §2
# OVCAR-8 = experiment: Anticancer activity against human OVCAR8 cells assessed as cellular growth at 10 uM; in short: as §2
# NCI/ADR-RES = experiment: Anticancer activity against human NCI/ADR-RES cells assessed as cellular growth at 10 uM; in short: as §2
# SK-OV-3 = experiment: Anticancer activity against human SKOV3 cells assessed as cellular growth at 10 uM; in short: as §2
# 786-0 = experiment: Anticancer activity against human 786-0 cells assessed as cellular growth at 10 uM; in short: as §3
# A498 = experiment: Anticancer activity against human A498 cells assessed as cellular growth at 10 uM; in short: as §3
# ACHN = experiment: Anticancer activity against human ACHN cells assessed as cellular growth at 10 uM; in short: as §3
# RXF 393 = experiment: Anticancer activity against human RXF393 cells assessed as cellular growth at 10 uM; in short: as §2
# TK-10 = experiment: Anticancer activity against human TK10 cells assessed as cellular growth at 10 uM; in short: as §4
# UO-31 = experiment: Anticancer activity against human UO31 cells assessed as cellular growth at 10 uM; in short: as §4
# PC-3 = experiment: Anticancer activity against human PC3 cells assessed as cellular growth at 10 uM; in short: as §2
# DU-145 = experiment: Anticancer activity against human DU145 cells assessed as cellular growth at 10 uM; in short: as §3
# MCF7 = experiment: Anticancer activity against human MCF7 cells assessed as cellular growth at 10 uM; in short: as §3
# MDA-MB-231 = experiment: Anticancer activity against human MDA-MB-231 cells assessed as cellular growth at 10 uM; in short: as §3
# [3] = Anticancer activity against human Hs 578T cells assessed as cellular growth at 10 uM; in short: as §3
# BT-549 = experiment: Anticancer activity against human BT549 cells assessed as cellular growth at 10 uM; in short: as §3
# T47D = experiment: Anticancer activity against human T47D cells assessed as cellular growth at 10 uM; in short: as §4
# MDA-MB-468 = experiment: Anticancer activity against human MDA-MB-468 cells assessed as cellular growth at 10 uM; in short: as §2
# SN12C = experiment: Anticancer activity against human SN12C cells assessed as cellular growth at 10 uM; in short: as §2
smiles,measurement,setting,value
COc1ccc(C2CC(c3cc(Cl)c(C)cc3OC)=NN2c2ccc(S(N)(=O)=O)cc2)cc1OC (stereo unspecified),inhibition in vivo at 20 mg/kg,Rattus norvegicus [1],31.6%
same,inhibition in vivo at 20 mg/kg,Rattus norvegicus [2],47.6%
same,Activity,RPMI-8226,90.96%
same,Activity,A549,73.23%
same,Activity,EKVX,80.65%
same,Activity,HOP-62,87.79%
same,Activity,HOP-92,101.2%
same,Activity,NCI-H226,81.27%
same,Activity,NCI-H23,75.79%
same,Activity,NCI-H322M,103.5%
same,Activity,NCI-H460,89.78%
same,Activity,NCI-H522,74.33%
same,Activity,COLO 205,101.3%
same,Activity,HCC 2998,99.94%
same,Activity,HCT-116,56.66%
same,Activity,HCT-15,75.93%
same,Activity,HT-29,78.73%
same,Activity,KM12,91.8%
same,Activity,SW-620,93.6%
same,Activity,SF-268,90.07%
same,Activity,SF-295,122.81%
same,Activity,SF-539,102.69%
same,Activity,SNB-19,100.7%
same,Activity,SNB-75,83.56%
same,Activity,U-251,78.37%
same,Activity,LOX IMVI,77.92%
same,Activity,Malme-3M,101.32%
same,Activity,M14,81.83%
same,Activity,MDA-MB-435,95.83%
same,Activity,SK-MEL-2,95.75%
same,Activity,SK-MEL-28,108.41%
same,Activity,SK-MEL-5,84.63%
same,Activity,UACC-257,87.16%
same,Activity,UACC-62,65.06%
same,Activity,IGROV-1,79.08%
same,Activity,OVCAR-3,103.3%
same,Activity,OVCAR-4,87.79%
same,Activity,OVCAR-5,70.62%
same,Activity,OVCAR-8,73.83%
same,Activity,NCI/ADR-RES,77.18%
same,Activity,SK-OV-3,116.37%
same,Activity,786-0,92.29%
same,Activity,A498,111.51%
same,Activity,ACHN,83.96%
same,Activity,RXF 393,77.69%
same,Activity,TK-10,112.95%
same,Activity,UO-31,59.09%
same,Activity,PC-3,52.25%
same,Activity,DU-145,105.76%
same,Activity,MCF7,80.37%
same,Activity,MDA-MB-231,84.64%
same,Activity,[3],100.69%
same,Activity,BT-549,83.23%
same,Activity,T47D,77.03%
same,Activity,MDA-MB-468,94.62%
same,Activity,SN12C,87.41%
